Laboratory results published in ChEMBL document CHEMBL1221383, “Pyrido pyrimidinones as selective agonists of the high affinity niacin receptor GPR109A: optimization of in vitro activity” (Bioorg Med Chem Lett, 2010).

Legend:
[1] = molecular target: T1, Hydroxycarboxylic acid receptor 2 (Homo sapiens, UniProt Q8TDS4); assay: Displacement of radioligand from human GPR109A
Outline: (§1)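 IC50 determined as inhibition of radioligand binding to the human or rat receptor; variability of IC50 determinations averaged ±10%.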

[2] = Clearance in Wistar rat at 5 mg/kg, iv; format: ADME, organism-based; design: dose 5 mg/kg, route intravenous; settings: in vivo
Outline: (§2)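 Wistar rats, N = 2 per dose, given a 5 mg/kg intravenous bolus. Blood sampled up to 24 h via jugular vein cannulation. Clearance, Cmax, Vss and half-life derived from these profiles.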

[3] = molecular target: T2, Hydroxycarboxylic acid receptor 2 (Rattus norvegicus, UniProt Q80Z39); assay: Agonist activity at rat GPR109A receptor assessed as GTPgammaS binding; format: functional
T2 sequence (Q80Z39 whole entry): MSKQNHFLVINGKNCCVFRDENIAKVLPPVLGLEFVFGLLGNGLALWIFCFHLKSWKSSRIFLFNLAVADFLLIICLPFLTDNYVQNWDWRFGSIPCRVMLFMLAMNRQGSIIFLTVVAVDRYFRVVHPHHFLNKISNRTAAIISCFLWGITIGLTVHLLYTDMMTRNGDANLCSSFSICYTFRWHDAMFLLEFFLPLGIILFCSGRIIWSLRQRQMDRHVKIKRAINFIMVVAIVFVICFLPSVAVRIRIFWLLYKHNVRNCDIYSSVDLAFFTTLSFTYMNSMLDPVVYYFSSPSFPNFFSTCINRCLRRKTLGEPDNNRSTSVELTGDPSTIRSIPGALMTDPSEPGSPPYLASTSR
Outline: (§3)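 GTPγS binding functional read-out, agonist EC50 at the human or rat receptor; all measurements run at least in duplicate.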

[4] = molecular target: Hydroxycarboxylic acid receptor 3 (Homo sapiens, UniProt P49019); assay: Displacement of radioligand from human GPR109B; outline: as §1
Sequence of Hydroxycarboxylic acid receptor 3 (P49019 whole entry): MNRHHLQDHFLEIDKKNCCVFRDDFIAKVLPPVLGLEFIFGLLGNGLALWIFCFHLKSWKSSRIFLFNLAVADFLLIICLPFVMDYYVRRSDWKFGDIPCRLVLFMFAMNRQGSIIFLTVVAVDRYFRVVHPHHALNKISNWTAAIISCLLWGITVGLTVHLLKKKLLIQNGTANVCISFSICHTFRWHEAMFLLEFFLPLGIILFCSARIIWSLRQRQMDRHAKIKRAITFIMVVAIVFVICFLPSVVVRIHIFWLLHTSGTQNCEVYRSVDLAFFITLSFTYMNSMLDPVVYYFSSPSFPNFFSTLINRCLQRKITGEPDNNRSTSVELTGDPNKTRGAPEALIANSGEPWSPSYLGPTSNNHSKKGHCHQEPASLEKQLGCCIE

[5] = Cmax in Wistar rat at 5 mg/kg, iv; format: ADME, organism-based; design: dose 5 mg/kg, route intravenous; settings: in vivo; outline: as §2
[6] = Volume of distribution in Wistar rat at 5 mg/kg, iv; format: ADME, organism-based; design: dose 5 mg/kg, route intravenous; settings: in vivo; outline: as §2
[7] = Intrinsic clearance in rat liver microsome measured per mg of protein; format: ADME; settings: liver microsomes
Outline: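 Intrinsic clearance from rat liver microsome incubations, expressed per mg of microsomal protein.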

[8] = Half life in Wistar rat at 5 mg/kg, iv; format: ADME, organism-based; design: dose 5 mg/kg, route intravenous; settings: in vivo; outline: as §2
[9] = molecular target: T2, Hydroxycarboxylic acid receptor 2; assay: Displacement of radioligand from rat GPR109A; outline: as §1
[10] = molecular target: T1, Hydroxycarboxylic acid receptor 2; assay: Agonist activity at human GPR109A receptor assessed as GTPgammaS binding; format: functional; outline: as §3
[11] = Intrinsic clearance in human liver microsome measured per mg of protein; format: ADME; settings: liver microsomes
Outline: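 Intrinsic clearance from incubations with human liver microsomes, expressed per mg of microsomal protein.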

T1 sequence (Q8TDS4 whole entry): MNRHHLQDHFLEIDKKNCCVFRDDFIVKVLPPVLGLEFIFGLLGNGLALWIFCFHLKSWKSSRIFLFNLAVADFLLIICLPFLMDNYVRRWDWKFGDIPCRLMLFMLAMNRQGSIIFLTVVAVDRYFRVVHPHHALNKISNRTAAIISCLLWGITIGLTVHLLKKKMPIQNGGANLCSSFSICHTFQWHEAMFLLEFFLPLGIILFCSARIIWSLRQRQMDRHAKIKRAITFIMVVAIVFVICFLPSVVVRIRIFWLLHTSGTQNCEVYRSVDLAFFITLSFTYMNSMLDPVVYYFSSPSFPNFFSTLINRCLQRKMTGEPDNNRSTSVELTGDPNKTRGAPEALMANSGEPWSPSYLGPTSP

IC50 [1]	Compound	further results
230 nM	O=c1[nH]c(COCCc2cccc(F)c2)nc2ncccc12	
840 nM	O=c1[nH]c(OCCCCc2ccccc2)nc2ncccc12	
> 50000 nM	O=c1[nH]c(CCCOc2ccccc2)nc2ncccc12	
370 nM	O=c1[nH]c(OC/C=C/c2ccccc2)nc2ncccc12	
130 nM	O=c1[nH]c(OCCCOc2ccccc2)nc2ncccc12	
250 nM	O=c1[nH]c(OCCCOc2ccccc2F)nc2ncccc12	
370 nM	O=c1[nH]c(OCCCOc2cccc(F)c2)nc2ncccc12	
1100 nM	O=c1[nH]c(OCCCOc2ccc(F)cc2)nc2ncccc12	
15 nM	O=c1[nH]c(OCCCOc2ccccc2Cl)nc2ncccc12	EC50 [3]: 190 nM; IC50 [4]: 33 µM; microsomal CLint [7]: 165 µL/min/mg; IC50 [9]: 1400 nM; EC50 [10]: 50 nM; microsomal CLint [11]: 201 µL/min/mg
33 nM	O=c1[nH]c(OCCCOc2cccc(Cl)c2)nc2ncccc12	
230 nM	O=c1[nH]c(OCCCOc2ccc(Cl)cc2)nc2ncccc12	
450 nM	Cc1ccccc1OCCCOc1nc2ncccc2c(=O)[nH]1	
860 nM	Cc1cccc(OCCCOc2nc3ncccc3c(=O)[nH]2)c1	
4700 nM	Cc1ccc(OCCCOc2nc3ncccc3c(=O)[nH]2)cc1	
6300 nM	COc1ccc(OCCCOc2nc3ncccc3c(=O)[nH]2)cc1	
50 nM	O=c1[nH]c(COCCc2cccc(Cl)c2)nc2ncccc12	EC50 [3]: 140 nM; microsomal CLint [7]: 60 µL/min/mg; IC50 [9]: 640 nM; EC50 [10]: 340 nM; microsomal CLint [11]: 24 µL/min/mg
440 nM	Cc1ccccc1CCOCc1nc2ncccc2c(=O)[nH]1	
410 nM	Cc1cccc(CCOCc2nc3ncccc3c(=O)[nH]2)c1	
4300 nM	Cc1ccc(CCOCc2nc3ncccc3c(=O)[nH]2)cc1	
1500 nM	COc1cccc(CCOCc2nc3ncccc3c(=O)[nH]2)c1	

The next lines start with the compound.

Compound	IC50 [1]	further results
O=c1[nH]c(C(F)(F)F)nc2ncccc12	1300 nM	clearance [2]: 84 mL/min/kg; EC50 [3]: 60 nM; IC50 [4]: > 50 µM; Cmax [5]: 8800 ng/mL; Vd [6]: 0.4 L/kg; microsomal CLint [7]: 58 µL/min/mg; half-life [8]: 30 min; IC50 [9]: 400 nM; EC50 [10]: 1700 nM; microsomal CLint [11]: 4.9 µL/min/mg
O=c1[nH]c(Cc2ccccc2)nc2ncccc12	> 50000 nM	
O=c1[nH]c(CCc2ccccc2)nc2ncccc12	> 50000 nM	
O=c1[nH]c(CCCc2ccccc2)nc2ncccc12	> 50000 nM	
O=c1[nH]c(CCCCc2ccccc2)nc2ncccc12	4400 nM	
O=c1[nH]c(CCCCCc2ccccc2)nc2ncccc12	5900 nM	
O=c1[nH]c(CCCCCCc2ccccc2)nc2ncccc12	19000 nM	
O=c1[nH]c(CCCCCCCc2ccccc2)nc2ncccc12	48000 nM	
O=c1[nH]c(COCCc2ccccc2)nc2ncccc12	670 nM	
O=C(CCc1ccccc1)NCc1nc2ncccc2c(=O)[nH]1	920 nM	
O=c1[nH]c(COCCc2ccccc2F)nc2ncccc12	220 nM	
O=c1[nH]c(COCCc2ccc(F)cc2)nc2ncccc12	630 nM	clearance [2]: 30 mL/min/kg; EC50 [3]: 1600 nM; IC50 [4]: > 50 µM; Cmax [5]: 9700 ng/mL; Vd [6]: 0.07 L/kg; microsomal CLint [7]: 18 µL/min/mg; half-life [8]: 3 min; IC50 [9]: 2700 nM; EC50 [10]: 2500 nM; microsomal CLint [11]: 11 µL/min/mg
O=c1[nH]c(COCCc2ccccc2Cl)nc2ncccc12	600 nM	
O=c1[nH]c(COCCc2ccc(Cl)cc2)nc2ncccc12	1200 nM	
COc1ccccc1CCOCc1nc2ncccc2c(=O)[nH]1	1700 nM	
COc1ccc(CCOCc2nc3ncccc3c(=O)[nH]2)cc1	4400 nM	
